Structures are written as SMILES.

Series [1] concerns Amaranthus retroflexus. In words: Post-emergence herbicidal activity against Amaranthus retroflexus assessed as inhibition at 150 g/hectare treated at two-leaf stage by green house assay. Type of series: functional. Put shortly: (§1)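 Greenhouse postemergence spray of diluted formulation solutions onto broadleaf weeds at the two-leaf stage. Primary screen at 150 g ai/ha, with selected compounds retested at 75 and 37.5 g ai/ha. Abutilon was tested at 150 g ai/ha only. Read-out is percent herbicidal damage relative to an untreated control.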

Series [2] relates to Echinochloa crus-galli. Kind of series: Post-emergence herbicidal activity against Echinochloa crus-galli (barnyard grass) assessed as inhibition at 150 g/hectare treated at one-leaf stage by green house assay. Type of series: functional. Put shortly: (§2)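 Monocot weeds were sprayed postemergence in the greenhouse at the one-leaf stage with diluted formulation solutions. Primary dose was 150 g ai/ha, with follow-up doses of 75 and 37.5 g ai/ha for selected compounds. Activity is scored as percent herbicidal damage compared with an untreated control.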

In series [3] the test system is Gossypium hirsutum. Kind of series: Toxicity in Gossypium hirsutum (cotton) plant assessed as inhibition at 150 g/hectare. As to conditions: in vivo. It counts as organism-based. Put shortly:
(§3)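 For crop selectivity, conventional crop varieties were planted in 12 cm diameter plots and given a postemergence treatment at 150 g ai/ha. Injury was scored as percent inhibition, with 0–10% classed as safe to the crop.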

For series [4], the system named is Eclipta prostrata. Kind of series: Post-emergence herbicidal activity against Eclipta prostrata assessed as inhibition at 75 g/hectare treated at two-leaf stage by green house assay. It counts as functional. The gist of the method:
as §1

Series [5] relates to Eclipta prostrata. Kind of series: Post-emergence herbicidal activity against Eclipta prostrata assessed as inhibition at 37.5 g/hectare treated at two-leaf stage by green house assay. Type of series: functional. The gist of the method: as §1
The subject of series [6] is Setaria viridis. In words: Post-emergence herbicidal activity against Setaria viridis (green foxtail) assessed as inhibition at 75 g/hectare treated at one-leaf stage by green house assay. It counts as functional. Put shortly: as §2
Series [7] deals with Triticum aestivum. Kind of series: Toxicity in Triticum aestivum (wheat) plant assessed as inhibition at 150 g/hectare. It counts as organism-based. As to conditions: in vivo. Put shortly: as §3
The test system of series [8] is Echinochloa crus-galli. In words: Post-emergence herbicidal activity against Echinochloa crus-galli (barnyard grass) assessed as inhibition at 75 g/hectare treated at one-leaf stage by green house assay. It counts as functional. The gist of the method: as §2
Series [9] relates to Oryza sativa. In words: Toxicity in Oryza sativa (rice) plant assessed as inhibition at 150 g/hectare. Type of series: organism-based. The note with it: in vivo. Put shortly:
as §3

The subject of series [10] is Digitaria sanguinalis. Kind of series: Post-emergence herbicidal activity against Digitaria sanguinalis (hairy crabgrass) assessed as inhibition at 37.5 g/hectare treated at one-leaf stage by green house assay. Type of series: functional. The gist of the method: as §2
Series [11] relates to Digitaria sanguinalis. In words: Post-emergence herbicidal activity against Digitaria sanguinalis (hairy crabgrass) assessed as inhibition at 75 g/hectare treated at one-leaf stage by green house assay. It counts as functional. Put shortly:
as §2

For series [12], the system named is Brassica juncea. Kind of series: Post-emergence herbicidal activity against Brassica juncea assessed as inhibition at 75 g/hectare treated at two-leaf stage by green house assay. Type of series: functional. The gist of the method:
as §1

For series [13], the system named is Glycine max. In words: Toxicity in Glycine max (soybean) plant assessed as inhibition at 150 g/hectare. It counts as organism-based. As to conditions: in vivo. The gist of the method:
as §3

Series [14] relates to Brassica napus. Kind of series: Toxicity in Brassica napus (oilseed rape) assessed as inhibition at 150 g/hectare. Type of series: functional. Put shortly:
as §3

The test system of series [15] is Zea mays. Kind of series: Toxicity in Zea mays (maize) plant assessed as inhibition at 150 g/hectare. Type of series: organism-based. As to conditions: in vivo. Put shortly:
as §3

Series [16] relates to Amaranthus retroflexus. In words: Post-emergence herbicidal activity against Amaranthus retroflexus assessed as inhibition at 75 g/hectare treated at two-leaf stage by green house assay. Type of series: functional. The gist of the method: as §1
For series [17], the system named is Amaranthus retroflexus. In words: Post-emergence herbicidal activity against Amaranthus retroflexus assessed as inhibition at 37.5 g/hectare treated at two-leaf stage by green house assay. It counts as functional. Put shortly:
as §1

The subject of series [18] is Setaria viridis. Kind of series: Post-emergence herbicidal activity against Setaria viridis (green foxtail) assessed as inhibition at 37.5 g/hectare treated at one-leaf stage by green house assay. Type of series: functional. The gist of the method:
as §2

Series [19] concerns Brassica juncea. Kind of series: Post-emergence herbicidal activity against Brassica juncea assessed as inhibition at 37.5 g/hectare treated at two-leaf stage by green house assay. It counts as functional. The gist of the method:
as §1

Series [20] deals with Digitaria sanguinalis. Kind of series: Post-emergence herbicidal activity against Digitaria sanguinalis (hairy crabgrass) assessed as inhibition at 150 g/hectare treated at one-leaf stage by green house assay. It counts as functional. Put shortly: as §2
Series [21] deals with Eclipta prostrata. In words: Post-emergence herbicidal activity against Eclipta prostrata assessed as inhibition at 150 g/hectare treated at two-leaf stage by green house assay. Type of series: functional. Put shortly: as §1
The subject of series [22] is Echinochloa crus-galli. Kind of series: Post-emergence herbicidal activity against Echinochloa crus-galli (barnyard grass) assessed as inhibition at 37.5 g/hectare treated at one-leaf stage by green house assay. Type of series: functional. Put shortly:
as §2

In series [23] the test system is Setaria viridis. Kind of series: Post-emergence herbicidal activity against Setaria viridis (green foxtail) assessed as inhibition at 150 g/hectare treated at one-leaf stage by green house assay. It counts as functional. Put shortly:
as §2

Series [24] has as its system Abutilon theophrasti. Kind of series: Post-emergence herbicidal activity against Abutilon theophrasti (velvetleaf) assessed as inhibition at 150 g/hectare treated at two-leaf stage by green house assay. Type of series: functional. The gist of the method:
as §1

Series [25] deals with Brassica juncea. In words: Post-emergence herbicidal activity against Brassica juncea assessed as inhibition at 150 g/hectare treated at two-leaf stage by green house assay. It counts as functional. Put shortly: as §1

For the compound `CCCCC(OC(=O)COc1ccc(Cl)cc1Cl)P1(=O)OCC(C)(C)CO1` (stereo not drawn), the inhibition at 150 g/ha in [1] was found to be 85%; in series [2], 0%; in series [14], 40%; in series [20], 0%; in series [21], 75%; in [23], 0%. Further, the inhibition at 150 g/ha in series [24] came out at 90%; in series [25], 100%. Besides, the “inhibition (INH)” value is 20% in [3]; 10% in series [7]; 30% in series [9]; 30% in series [13]; 0% in series [15]. The inhibition at 75 g/ha in [4] worked out at 40%; in series [6], 0%; in series [8], 0%; in [11], 0%; in series [12] it was 100%; in series [16], 70%. Besides, the inhibition at 37.5 g/ha in series [5] is 30%; in series [10], 0%; in [17], 50%; in series [18], 0%; in series [19], 90%; in series [22] it was 0%.

On to `Cc1cc(OCC(=O)OC(c2ccccc2)P2(=O)OCC(C)(C)CO2)ccc1Cl` (stereo not drawn), for which the inhibition at 150 g/ha in series [1] was found to be 65%; in series [2], 0%; in series [20] it was 0%; in series [21], 60%; in series [23], 0%; in series [24] it was 65%. For the same compound, the inhibition at 150 g/ha in [25] turned out to be 65%.

As to `COP(=O)(OC)C(C)OC(=O)COc1ccc(Cl)cc1Cl` (stereo not drawn) [CLACYFOS], the inhibition at 150 g/ha is 96% in series [1]; 0% in series [2]; 0% in [20]; 90% in series [21]; 0% in series [23]; 100% in series [24]. Also, the inhibition at 150 g/ha in series [25] was determined as 85%. The inhibition at 75 g/ha in series [4] stood at 80%; in series [6], 0%; in series [8] it was 0%; in [11], 0%; in series [12] it was 95%; in series [16] it was 95%. Besides, the inhibition at 37.5 g/ha in [5] was 60%; in series [10] it was 0%; in series [17], 70%; in [18], 0%; in series [19], 90%; in series [22] it was 0%.

As to `CC(OC(=O)COc1ccccc1Cl)P1(=O)OCC(C)(C)CO1` (stereo not drawn), the inhibition at 150 g/ha in series [1] stood at 90%; in series [2] it was 20%; in series [20], 0%; in [21] it was 75%; in series [23] it was 0%; in series [24] it was 70%. Further, in series [25], the inhibition at 150 g/ha came out at 90%.

As for `Cc1cc(OCC(=O)OC(c2ccco2)P2(=O)OCC(C)(C)CO2)ccc1Cl` (stereo not drawn), the inhibition at 150 g/ha in series [1] amounted to 60%; in series [2], 0%; in series [20] it was 0%; in series [21] it was 55%; in series [23], 0%; in series [24], 70%. Further, in [25], the inhibition at 150 g/ha was determined as 65%.

For the compound `CC1(C)COP(=O)(C(OC(=O)COc2ccc(Cl)cc2)c2ccco2)OC1` (stereo not drawn), the inhibition at 150 g/ha was 55% in series [1]; 0% in [2]; 0% in series [20]; 50% in series [21]; 0% in [23]; 70% in series [24]. Moreover, in series [25], the inhibition at 150 g/ha was 70%.

Turning to `CC(OC(=O)COc1ccc(Cl)cc1)P1(=O)OCC(C)(C)CO1` (stereo not drawn), the inhibition at 150 g/ha in series [1] was determined as 70%; in series [2], 10%; in series [20], 0%; in [21] it was 60%; in series [23] it was 0%; in series [24] it was 70%. The inhibition at 150 g/ha in [25] is 75%.

Turning to `Cc1cc(Cl)ccc1OCC(=O)OC(c1ccco1)P1(=O)OCC(C)(C)CO1` (stereo not drawn), the inhibition at 150 g/ha stood at 100% in series [1]; 60% in [2]; 0% in [20]; 70% in series [21]; 0% in series [23]; 100% in [24]. Moreover, the inhibition at 150 g/ha in [25] is 90%.

On to `CC1(C)COP(=O)(C(OC(=O)COc2ccccc2Cl)c2ccco2)OC1` (stereo not drawn), for which the inhibition at 150 g/ha in series [1] worked out at 85%; in series [2] it was 0%; in series [20] it was 0%; in series [21], 70%; in [23], 0%; in series [24] it was 70%. Besides, the inhibition at 150 g/ha in series [25] worked out at 90%.

Take `COP(=O)(OC)C(C)OC(=O)COc1ccc(Cl)cc1C` (stereo not drawn): the inhibition at 150 g/ha in [1] turned out to be 10%; in series [2], 0%; in series [20], 0%; in [21] it was 30%; in [23], 0%; in series [24], 82%. In addition, in [25], the inhibition at 150 g/ha was 20%.

On to `Cc1cc(Cl)ccc1OCC(=O)OC(c1ccccc1)P1(=O)OCC(C)(C)CO1` (stereo not drawn), for which the inhibition at 150 g/ha in series [1] turned out to be 100%; in [2], 40%; in series [20], 0%; in [21], 75%; in series [23], 0%; in series [24] it was 100%. Moreover, in series [25], the inhibition at 150 g/ha worked out at 90%.

For `CC1(C)COP(=O)(C(OC(=O)COc2ccc(Cl)cc2)c2ccccc2)OC1` (stereo not drawn), the inhibition at 150 g/ha in [1] turned out to be 60%; in [2], 0%; in series [20], 0%; in [21], 50%; in [23], 0%; in series [24] it was 65%. The inhibition at 150 g/ha in series [25] is 70%.

Consider `CC1(C)COP(=O)(C(OC(=O)COc2ccccc2Cl)c2ccccc2)OC1` (stereo not drawn), for which the inhibition at 150 g/ha turned out to be 75% in series [1]; 0% in [2]; 0% in series [20]; 65% in series [21]; 0% in series [23]; 70% in series [24]. Further, the inhibition at 150 g/ha in [25] was 75%.

With `Cc1cc(OCC(=O)OC(C)P2(=O)OCC(C)(C)CO2)ccc1Cl` (stereo not drawn), the inhibition at 150 g/ha in series [1] is 60%; in series [2], 0%; in series [20], 0%; in series [21], 60%; in series [23], 0%; in series [24] it was 70%. For the same compound, the inhibition at 150 g/ha in [25] amounted to 70%.
